Source: PubChem (Broad Institute)
RAD52 anneal inh: RAD52 (human) annealing inhibition. inhibition, % at 18.7 µM. actives 0.46% (n = 360,000). recombinant RAD52 DNA annealing, FRET fluorescence;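 active means every replicate showing at least 50% inhibition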
Target sequence (P43351 whole entry, looked up): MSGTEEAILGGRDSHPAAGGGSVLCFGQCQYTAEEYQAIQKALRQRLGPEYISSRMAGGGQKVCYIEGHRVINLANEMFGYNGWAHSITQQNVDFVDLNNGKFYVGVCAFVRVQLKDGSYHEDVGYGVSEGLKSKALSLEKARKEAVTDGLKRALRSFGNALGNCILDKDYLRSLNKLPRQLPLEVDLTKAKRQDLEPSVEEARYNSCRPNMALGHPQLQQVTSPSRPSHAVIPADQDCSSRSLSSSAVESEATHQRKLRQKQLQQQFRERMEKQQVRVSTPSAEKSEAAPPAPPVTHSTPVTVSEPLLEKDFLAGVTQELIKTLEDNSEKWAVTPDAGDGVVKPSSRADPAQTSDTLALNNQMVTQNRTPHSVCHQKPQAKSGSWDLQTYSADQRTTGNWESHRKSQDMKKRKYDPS
GSIS activator: primary screen for activators of insulin secretion dependent on glucose, INS-1E cells, GLuc reporter luminescence. INS-1E GLuc reporter insulin secretion, 2-3 h. activation, % at 16.6 µM. actives 0.61% (n = 370,000);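 active means lowest replicate activation of at least 40%, so every replicate reaches that level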;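 further: 0% = median of neutral control wells and 100% = median of IBMX positive control wells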
E-sel inducer: induces E-selectin expression in human endothelial cells. HUVEC E-selectin immunofluorescence imaging; normalized: neutral wells 0, TNF-alpha wells 100. activation, % at 7.58 µM. actives 0.37% (n = 260,000). P16581;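 active means mean E-selectin-positive cell signal at least 10% of the positive control, reached in at least 60% of replicates, without over 20% cell loss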
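Test system: HUVEC | Signal: Immunofluorescence imaging | Read-out: Percent E-selectin-positive cells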
AF4-AF9 inh: inhibitors of human MLL-AF4/AF9 interaction; actives 0.47% (n = 350,000); AlphaScreen, biotin-AF4 peptide binding to FLAG-AF9; inhibition, % at 10 µM; P42568;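 active means every replicate reaching a set inhibition limit, whatever the replicate mean, cut at about 25% in these data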;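 further: 0% = plate neutral control median and 100% = total signal loss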
RAD54 branch: RAD54 (human) branch migration inhibition. inhibition, % at 10.4 µM. RAD54 Holliday junction branch migration, FAM/BHQ fluorescence. actives 0.14% (n = 360,000);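 active means mean normalized replicate activity at least 40 and at least half of replicates scoring 40 or more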;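 further: 0% = median of neutral control wells and 100% = median of positive control wells; inhibitors cause a drop in the FAM fluorescence signal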
Ecoli rRNA inh: inhibits bacterial ribosomal RNA function over humanized ribosomes; actives 1.6% (n = 350,000); GFP signal change (wild-type ribosome), % (no concentration beside the values); E. coli WT GFP vs humanized-ribosome RFP mutants, fluorescence, 24 h; hits give low values; DMSO median 0, no signal -100;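 active means significant combined selectivity score with lowered wild-type GFP, culture density cut under 30%, mutant RFP and density less affected; inactive means any of these conditions unmet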
The depositor's hits bear a star; x = no result shown; ! = a repeat was not active. A selection: hits, their analogues and other compounds. The true share with any hit is near 2.6%.

SMILES	RAD52 anneal inh	GSIS activator	E-sel inducer	AF4-AF9 inh	RAD54 branch	Ecoli rRNA inh
O=C(O)c1ccc(CSc2nnc(-c3ccco3)n2-c2ccccc2)cc1	-2	4	x	0	x	-34*
CC(C)(C)c1cc(CCC(=O)NCc2ccccn2)cc(C(C)(C)C)c1O	-1	-24	100*	2	4	-7
O=C(CNC(c1ccccc1)c1ccccc1)Nc1ccccc1Br	-20	-19	4	0	-5	-33*
O=C(NCc1ccccc1)c1cc(-c2ccncc2)nc2ccccc12	-9	-1	x	4	5	1
CSc1ccccc1NC(=O)CSc1n[nH]c(C)c1[N+](=O)[O-]	-38	-10	3	-5	x	-30*
C(=C\c1ccc(C2[C@@H]3CN(Cc4nccs4)C[C@H]2N3)cc1)/c1ccccc1 (some centres undefined)	x	132*!	0	x	x	-58
C/C(N)=C(/C#N)C(=O)COC(=O)c1cc2c(s1)CCC(C)C2 (centres undefined)	-10	0	x	0	x	-29*
O=C(c1ccc(CS(=O)Cc2ccccc2Cl)o1)N1CCN(c2cccc(Cl)c2)CC1 (centres undefined)	-26	x	x	1	-9	-2
O=C(Nc1ccc(Cl)c(Cl)c1)Nc1nccs1	-17	-64	0	x	5	-26*
COc1ccc(CCNC(=O)CSc2ccccc2)cc1OC	-4	73*	-2	2	x	-7
Cc1ccc(S(=O)(=O)Nc2ccc3c(c2)C(=O)N([C@H](C)CO)C[C@@H](C)[C@H](CN(C)Cc2ccc(-c4ccccc4)cc2)O3)cc1	28	-25	157*	0	-30	0
Cc1noc(C)c1S(=O)(=O)Nc1ccc2c(c1)C(=O)N([C@@H](C)CO)C[C@H](C)[C@@H](CN(C)C(=O)c1ccncc1)OCCCC[C@H](C)O2	-11	-3	0	-1	-3	-3
CCOc1cccc2sc(NC(=O)CC)nc12	-11	16	x	-5	-3	-19*
COc1ccc(OC)c(C(=O)COC(=O)c2ccc([N+](=O)[O-])o2)c1	-5	3	-1	9	1	-20*
CN1CCN(c2ccc(NC(=O)COc3ccccc3Cl)cc2)CC1	x	7	x	x	9	x
COc1ccc(CCNC(=O)CSCc2ccc(C)cc2)cc1OC	x	21	x	x	x	x
COc1cc(C=NNC(=O)c2ccccc2NS(=O)(=O)c2cccs2)cc(OC)c1O	-3	-5	0	-2	-3	-52
C[C@@H]1CN([C@@H](C)CO)C(=O)c2cc(-c3cccc(F)c3)cnc2O[C@H]1CN(C)C	4	14	0	-2	-7	1
O=C(NCc1ccccc1)[C@@H]1[C@@H](CO)[C@@H]2Cn3c(cccc3=O)[C@@H]2N1Cc1ccccc1F	-6	14	-1	2	-14	2
COc1ccc(CCNC(=O)c2cc([N+](=O)[O-])ccc2N2CCOCC2)cc1	3	7	0	1	x	8
CO[C@H]1CN(C)C(=O)c2cc(NS(C)(=O)=O)ccc2OC[C@@H](C)N(CC2CC2)C[C@@H]1C	0	17	0	-1	4	4
Cc1ccc(-c2c[n+](CC(=O)c3cccs3)c3n2CCC3)cc1	-3	x	x	4	x	-44*
Cc1c(C)c2ccc(OCC(=O)NC3CCN(Cc4ccccc4)CC3)cc2oc1=O	-18	32	x	-5	8	-14
COc1cccc(CNc2ccc(S(=O)(=O)Nc3nccs3)cc2)c1O	x	x	x	x	3	x
CCN(CC)CCCNC(=S)N1CCN(c2nc(-c3ccccc3)cs2)CC1	21	2	x	19	19	-22*
SMILES	RAD52 anneal inh	GSIS activator	E-sel inducer	AF4-AF9 inh	RAD54 branch	Ecoli rRNA inh
C[C@@H]1CN([C@H](C)CO)C(=O)c2cccc(NS(=O)(=O)c3ccc(Cl)cc3)c2O[C@H]1CN(C)CC1CCCCC1	7	1	-1	-1	2	-2
Cc1cc(N2CCNC[C@@H]2C)ccc1N1CCS(=O)(=O)CC1	-38	2	0	x	x	11
O=C(C[n+]1cc(-c2ccc(F)cc2)n2c1CCC2)Nc1nc(-c2ccccc2)cs1	x	-4	x	x	5	x
CCC(C)n1c(=S)[nH]c2c(sc3ccc([N+](=O)[O-])cc32)c1=O (centres undefined)	4	-2	1	-5	-1	-32*
O=C(C[C@H]1CC[C@@H]2[C@H](COC[C@H](O)CN2C(=O)Nc2ccc(Cl)cc2)O1)NCC1CC1	-5	-22	0	-5	5	-24*
CC1=C(/C=C/C(C)=C/C=C/C(C)=C/C(=O)Nc2ccc(O)cc2)C(C)(C)CCC1	0	153*	0	17	-1	9
C/C(=N\N1CCN(Cc2ccc(Cl)cc2)CC1)c1ccc(F)cc1	-6	-4	0	9	-2	-18*
Cc1[nH]nc(C(=O)NN=Cc2ccccc2Cl)c1N=NN(C)C	-6	12	0	3	x	-21*
Clc1ccc(-n2cc(-c3ccc(Br)cc3)[n+]3c2CCCCC3)cc1	7	12	x	2	x	-46*
Cc1c(Cc2ccccc2)c(=O)oc2cc(OCC(=O)NC(Cc3ccc(Cl)cc3)C(=O)O)ccc12 (centres undefined)	-10	-24	x	-2	-2	-27*
C[C@@H]1CN([C@H](C)CO)C(=O)c2cccc(NS(=O)(=O)c3cn(C)cn3)c2O[C@@H]1CN(C)Cc1ccc(Cl)c(Cl)c1	-4	15	67*	2	-9	-1
Cc1nn(-c2ccccc2)c(N)c1Sc1ccccc1[N+](=O)[O-]	-4	-54	-3	17	x	-37*
O=c1[nH]c(=S)[nH]cc1Oc1ccc(Cl)cc1Cl	-7	-13	x	0	-9	-25*
C[n+]1c2n(c3ccccc31)N=C(c1ccccc1)CS2	9	-7	-1	-2	4	5
COc1ccc2[nH]cc(CCNC(=O)Nc3ccccc3)c2c1	-11	-6	x	0	4	-8
Cc1ccc(-c2nc(Nc3cccc(O)c3)c3ccccc3n2)cc1	-20	10	x	-4	14	-59
Cc1ccccc1OCCNC(=O)CNC(=O)c1ccccc1O	-2	-10	x	0	0	-27*
COc1ccc(/C=N/NC(=O)Cn2cnc3ccccc3c2=O)cc1OC	x	56*	-1	x	0	x
C[C@@H]1CN([C@H](C)CO)C(=O)c2cc(N(C)C)ccc2O[C@@H](C)CCCCO[C@@H]1CN(C)C(=O)Nc1ccc(C(F)(F)F)cc1	33	-1	0	13	-9	-2
CN(C=O)c1ccc(CSc2ccccc2)cc1	-8	2	0	-2	0	-29*
O=S1(=O)c2ccc(Br)cc2OCCC2CCCCN21 (centres undefined)	-12	7	0	0	x	-21*
COCCNC(=S)N(CCc1c(C)[nH]c2ccc(Cl)cc12)Cc1cccs1	-2	-19	5	4	-6	-22*
